Source: PubChem
Sampled rows, rich in hits. Any-hit rate of the full collection: about 2.5%.
SR-BI DiI-HDL act = activators of SR-BI mediated HDL lipid uptake | CHO ldlA[mSR-BI] cells, DiI-HDL uptake fluorescence, 3 h; 100 = double the neutral-control signal | activation, % at 12.5 µM | 320,000 compounds, 0.096% hits;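 active = mean replicate activation of at least 60% and every replicate at or above 60%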;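 also: 0% = median plate neutral-control signal and 100% = twice that signal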
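System: LDL receptor-deficient CHO ldlA cells overexpressing murine SR-BI | Timing: 3 h uptake period with compound, 37 °C | Medium: HEPES-buffered (25 mM, pH 7.4) F12 plus 0.5% BSA | Dosing: Single-point compound dose | Signal: Bottom-read fluorescence, 550/595 nm | Read-out: Retained DiI signal reflecting DiI-HDL uptake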
SMARCA2 activ = increases SMARCA2 function in MMTV reporter cells | activation, % at 9.1 µM | 370,000 compounds, 1% hits | MG213 cells, MMTV-luciferase reporter, dexamethasone, overnight | AID 652017; in the data active = activation above about 7.8%;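 also: 0% = vehicle wells and 100% = reference activator wells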
SR-BI HDL uptake = mouse SR-BI HDL lipid transfer inhibition; Q61009; ldlA[mSR-BI] CHO cells, DiI-HDL uptake fluorescence, 3 h; inhibition, % at 12.5 µM; 320,000 compounds, 0.96% hits; AID 488896;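 active = mean replicate inhibition of at least 70% and a set share of replicates each scoring 70 or more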;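 also: 0% = median of neutral control wells and 100% = median of positive control wells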
Target sequence (Q61009 whole entry, looked up): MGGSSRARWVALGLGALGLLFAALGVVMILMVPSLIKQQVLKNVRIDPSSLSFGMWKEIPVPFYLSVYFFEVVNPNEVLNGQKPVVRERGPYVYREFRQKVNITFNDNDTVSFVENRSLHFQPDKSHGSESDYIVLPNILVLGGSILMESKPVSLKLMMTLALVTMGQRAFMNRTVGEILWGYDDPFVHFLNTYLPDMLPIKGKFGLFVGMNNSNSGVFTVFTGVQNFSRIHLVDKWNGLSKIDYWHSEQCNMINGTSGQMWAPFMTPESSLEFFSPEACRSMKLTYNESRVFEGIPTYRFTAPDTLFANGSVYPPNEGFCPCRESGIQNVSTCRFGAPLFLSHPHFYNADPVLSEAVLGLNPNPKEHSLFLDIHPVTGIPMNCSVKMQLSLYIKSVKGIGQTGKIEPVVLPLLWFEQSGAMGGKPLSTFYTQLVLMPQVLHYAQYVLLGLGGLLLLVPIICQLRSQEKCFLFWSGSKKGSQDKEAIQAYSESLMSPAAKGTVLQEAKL
Vif inh = blocks HIV Vif function | HEK293T cells, Vif self-association by quenched fluorescence, imaging, 24 h | inhibition, % at 7.49 µM | 340,000 compounds, 0.35% hits; in the data active = inhibition above about 50%, passing the limit was not always enough
TAG inh = inhibitors of triacylglycerol accumulation. AID 651582. 230,000 compounds, 0.66% hits. inhibition, % at 12.5 µM. H9c2 cells, Nile Red lipid (TAG) fluorescence; cells loaded with 200 µM oleic acid;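 active = pattern-corrected inhibition of lipid staining of at least 50% with the nuclear-stain viability signal not falling by more than 50%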;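 also: 0% = DMSO wells and 100% = triacsin C control wells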
SMARCA2 act conf = confirmation of SMARCA2 (BRM) function activators | 3,500 compounds, 30% hits | AID 652260 | MG213 cells, MMTV-luciferase with dexamethasone, luminescence, overnight; MG213 cells expressing E1A, Rb sequestered; DMSO wells 0%, reference activator 100% | shares compounds with SMARCA2 activ | activation, % at 9.1 µM;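 active = activation above its plate's cutoff, the mean activation of tested wells plus 3 SD, cut at about 7.9% in these data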
VP16 Luc act = GAL4-VP16 reporter activation counter-screen | shares compounds with SMARCA2 activ | HEK293 GAL4-VP16 pG5luc reporter, luciferase luminescence; scaled: DMSO wells 0%, SAHA wells 100% | activation, % at 9.1 µM | 3,500 compounds, 41% hits | AID 686939;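 active = activation above the solvent-only control well mean plus 3 SD, averaged across control plates, cut at about 5.2% in these data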
* = called active by the depositor; x = no result shown.

SMILES	SR-BI DiI-HDL act	SMARCA2 activ	SR-BI HDL uptake	Vif inh	TAG inh	SMARCA2 act conf	VP16 Luc act
Cc1ccc(/C=C2/CNC/C(=C/c3ccc(C)cc3)C2=O)cc1	-5	15*	5	120*	-5	-12	-3
CC(=O)c1cnc2nc(SCc3ccccc3)nn2c1C	9	11*	-9	7	3	6	10*
CCOc1ccccc1NC(=O)CCC(=O)O	24	-1	-24	4	x	x	x
CCOC(=O)C1CN(S(=O)(=O)c2ccccc2)c2cc(S(=O)(=O)CC)ccc2O1 (stereo not given)	-6	-1	6	-5	12	x	x
O=C1CC(N2CCOCC2)=NC(=O)N1c1ccc(Br)cc1	x	-1	x	x	x	x	x
O=C(CSc1cccc[n+]1[O-])Nc1cc2c(cc1Cl)C(=O)c1ccccc1C2=O	8	12*	-8	-10	x	13*	7.3*
Cn1c2ccc(F)cc2c2nnc(SCCN3CCOCC3)nc21	12	13*	-12	-16	x	3	2
C/C(=N\NC(=O)c1cnccn1)c1ccc([N+](=O)[O-])cc1	3	9.6*	-3	-10	-4	4	3
CC(=O)c1cnc2cc(-c3ccc(C)cc3)nn2c1C	-14	10*	14	2	x	3	9.9*
CCOC(=O)C(=NO)C1=CSC2=NNC(C)(C)N12	x	9.2*	x	21	18	-1	1
CCOC(=O)NC(=O)/C(C#N)=C\Nc1ccc(Cl)cc1Cl	-7	9.0*	7	0	5	1	7.9*
Cc1cc2c(nc1C)CCCN2S(=O)(=O)c1ccc(F)cc1	x	-4	x	x	x	x	x
COC(=O)c1ccc2nc(-c3ccc(F)cc3)c(Cc3ccccc3C(F)(F)F)n2c1	x	9.1*	x	x	x	-1	-1
O=C(Cc1ccc(NC(=O)C2CCN(C(=O)C3CCCC3)CC2)cc1)Nc1cccc(C(=O)N2CCCC2)c1	x	1	x	x	x	x	x
O=C(Nc1cccc(F)c1)Nc1ccc2c(c1)CCC2	-21	8.8*	21	-4	-2	9.8*	6.5*
CCC1CCCCN1C(=O)CSc1nnc(-c2cccs2)o1 (stereo not given)	-6	8.0*	6	35	5	12*	8.4*
O=C(NCCCc1ccccc1)OC1CC2CC1[C@H]1CCCCN1[C@H]2Cc1ccccc1 (stereo not given in full)	x	0	x	x	x	x	x
O=C(NC1CCCC1)C1C(c2ccc(C(F)(F)F)cc2)=Nc2ccccc2N1C(=O)c1ccccc1 (stereo not given)	x	13*	x	x	x	4	5.8*
COc1ccc(C(C)=O)cc1CS(=O)(=O)CC(=O)NCCc1c[nH]c2ccccc12	-39	9.0*	39	-2	30	4	1
O=C(Nc1ccc(Cl)c(Cl)c1)N1CCCCCC1	-11	4	11	x	4	x	x
COC(=O)c1ccccc1S(=O)(=O)N1CCC(NC(=O)C(Cc2cccc(OC)c2OC)NC(C)=O)CC1 (stereo not given)	x	0	x	-5	x	x	x
COc1ccc(Cn2c(C)c(CC(=O)Nc3ccc(Oc4cccnc4)c(C)c3)c3ccccc32)cc1	x	-2	x	x	x	x	x
Cc1cc(-c2n[nH]c(=S)n2N=Cc2cccc(Oc3ccccc3)c2)n[nH]1	x	-6	x	x	x	x	x
O=S(=O)(c1sccc1Br)n1c(CN2CCOCC2)nc2ccccc21	x	-3	x	x	x	x	x
COC(=O)C1=C(C)N(Cc2ccccc2C(F)(F)F)C(=NCc2ccccc2C(F)(F)F)NC1c1ccc(F)cc1 (stereo not given)	x	4	x	x	x	x	x
C=CCNC(=O)C(=O)NN=C1CCN(C)CC1	17	-2	-17	3	x	x	x
O=C(Nc1nc(-c2cccc(Br)c2)cs1)Oc1ccccc1	-1	8.4*	1	-1	x	8.0*	4
O=C(c1cnn2cccnc12)N1CCN(c2ccccc2)CC1	12	13*	-12	-2	x	2	2
